Like-named read-outs stand apart in the source and are kept apart here.
T1: BenM WT (Acinetobacter sp. ADP1, UniProt O68014 1-304)
T1 sequence: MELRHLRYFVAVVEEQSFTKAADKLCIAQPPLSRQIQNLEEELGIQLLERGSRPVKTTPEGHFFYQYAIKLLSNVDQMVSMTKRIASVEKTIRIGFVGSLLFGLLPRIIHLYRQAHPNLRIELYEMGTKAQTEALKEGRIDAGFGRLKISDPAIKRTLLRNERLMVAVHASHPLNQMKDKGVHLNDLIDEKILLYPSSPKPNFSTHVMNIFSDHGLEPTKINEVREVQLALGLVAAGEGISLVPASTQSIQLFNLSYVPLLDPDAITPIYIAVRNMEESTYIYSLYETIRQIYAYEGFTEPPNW


Columns and labels:
[1] = system: 209bp_CYC1p_BenO_T1::yEGFP reporter; format: cell-based, Saccharomyces cerevisiae; settings: P < 0.05
209 bp_CYC1pro = assay: Biolayer interferometry of BenM WT on negative control cyc1 promoter element; format: binding; settings: BLI, 1.6–100 nM WT BenM
How it was run: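 His-tagged protein purified on a HisTrap column with stepwise imidazole elution (Tris–HCl, NaCl, glycerol, DTT, pH 7.9), then optionally polished by Superdex 200 gel filtration (50 mM Tris–HCl, 150 mM NaCl, pH 8.0). Biotinylated 209 bp promoter duplex was annealed at 94°C for 2 min, then RT for 3 h. Kinetics were kept only when fit R² > 0.95; Req/Rmax fractional saturation versus protein concentration gave the Hill coefficient.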

[2] = system: 209bp_CYC1p_BenO_T1::yEGFP reporter; format: cell-based, Saccharomyces cerevisiae
How it was run: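 S. cerevisiae CEN.PK carrying a chromosomal yeGFP reporter and plasmid-borne BenM variants, grown overnight in SC-Leu at 30°C. Cultures were subcultured 1:100 into medium ± CCM for 22–23 h, then flow cytometry (488 nm) gave MFI from 10 000 gated single cells. Controls were run in biological triplicate. Fold induction is inducer-medium MFI divided by control-medium MFI. Populations were compared by two-tailed Mann–Whitney test.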

BenM WT = target: T1, BenM WT; assay: BLI

Row | Molecule | lowest adipic acid concentration with significant induction [1] | binding to negative control cyc1 promoter element (209 bp_CYC1pro) | fold-induction ([2]; 0.035 mM CCM) | fold-induction ([2]; 0.070 mM CCM) | fold induction ([2]; 1.4 mM CCM vs control medium) | lowest CCM concentration with significant induction (lower detection limit) ([2]; P < 0.05 vs control medium) | fold induction by CCM ([2]; within the operational range of WT BenM) | binding result (BenM WT)
1 | BenM WT: Acinetobacter sp. ADP1 CCM-binding LysR-type transcriptional activator BenM, wild type (protein, UniProt O68014 1-304, looked up) HTH-type transcriptional …: MELRHLRYFVAVVEEQSFTKAADKLCIAQPPLSRQIQNLEEELGIQLLERGSRPVKTTPEGHFFYQYAIKLLSNVDQMVSMTKRIASVEKTIRIGFVGSLLFGLLPRIIHLYRQAHPNLRIELYEMGTKAQTEALKEGRIDAGFGRLKISDPAIKRTLLRNERLMVAVHASHPLNQMKDKGVHLNDLIDEKILLYPSSPKPNFSTHVMNIFSDHGLEPTKINEVREVQLALGLVAAGEGISLVPASTQSIQLFNLSYVPLLDPDAITPIYIAVRNMEESTYIYSLYETIRQIYAYEGFTEPPNW | 14 mM | no binding was observed | 0.90 ± 0.05 | 1.02 ± 0.14 | 2.8 fold | 0.56 mM | 5 fold | 
2 | 209bp_CYC1pro (dsDNA) DNA 1: ATTAGGACCTTTGCAGCATAAATTACTATACTTCTATAGACACACAAACACAAATACACACACTAAATTAATA DNA 2: TATTAATTTAGTGTGTGTATTTGTGTTTGTGTGTCTATAGAAGTATAGTAATTTATGCTGCAAAGGTCCTAAT |  |  |  |  |  |  |  | no binding

— publication PMC6943132 (Nucleic Acids Research, 2019)
